Source: article PMC9386786 (Cell metabolism, 2022)
Like-named read-outs stand apart in the source and are kept apart here.

Assays:
CNOT6L = CNOT6L (Homo sapiens, UniProt Q96LI5); test: Gel-based deadenylase assay, CNOT6L; assay type: biochemical
[1] = tested on: GDF15 and FGF21 mRNAs in Huh7 cells; test: Hepatokine mRNA and protein levels in Huh7 cells; assay type: cell-based, human; conditions: for EC50: Homo sapiens
WT mice [2] = test: Oxygen consumption and RER; assay type: in vivo, mouse
Outline: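 WT mice received a single ip injection of vehicle or test compound (2 mg/kg). They were then housed singly on a 12 h light/dark cycle, either fed or food-deprived. VO2 and VCO2 were recorded at 25 °C by indirect calorimetry, and dark- and light-cycle averages were taken. VO2 was expressed per kg body weight per hour, and RER was calculated as VCO2/VO2.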

[3] = tested on: neurons in NTS, AP and PVN; test: c-Fos immunofluorescence in the brain; assay type: in vivo, mouse
[4] = tested on: promoter activity of GDF15 and FGF21 genes; test: Promoter luciferase reporter assay in Huh7 cells; assay type: cell-based, human
Outline: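 Human GDF15 or FGF21 promoters were PCR-amplified from Huh7 genomic DNA and placed upstream of firefly luciferase; a promoter-less construct served as control. Constructs (50–100 ng) were lipofected into Huh7 cells with a Renilla luciferase (TK) control, and cells were treated with vehicle or test compound. Firefly activity was read by dual-luciferase assay and normalized to Renilla.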

[5] = tested on: Gdf15 and Fgf21 mRNAs in primary hepatocytes; test: Hepatokine mRNA levels in mouse primary hepatocytes; assay type: cell-based; conditions: for EC50: Mus musculus, Hepatocyte
Outline: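 Hepatocytes were isolated from 8-week-old male mice by portal vein perfusion and collagenase digestion, Percoll-purified, plated on collagen I, and cultured in William's E medium. Huh7 cells were grown in DMEM with 10% FBS. Cells were exposed to test compound at graded concentrations and for various times. mRNAs were quantified by RT-qPCR, normalized to Hprt (mouse) or GAPDH (human); n = 3 per group. EC50 was derived from the concentration–response curves.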

CNOT8 = CNOT8 (Homo sapiens, UniProt Q9UFF9); test: Gel-based deadenylase assay, CNOT8; assay type: biochemical
Chain of CNOT8 (Q9UFF9 whole entry, the tested form may be a part): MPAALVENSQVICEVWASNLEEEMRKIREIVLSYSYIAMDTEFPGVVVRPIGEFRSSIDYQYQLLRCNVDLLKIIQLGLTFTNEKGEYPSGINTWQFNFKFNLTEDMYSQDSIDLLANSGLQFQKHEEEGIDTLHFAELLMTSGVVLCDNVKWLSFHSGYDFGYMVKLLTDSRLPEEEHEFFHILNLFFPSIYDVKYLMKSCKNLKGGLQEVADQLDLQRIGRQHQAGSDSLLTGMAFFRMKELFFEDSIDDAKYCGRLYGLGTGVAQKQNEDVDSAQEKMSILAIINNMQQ
Outline: (§1)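 Enzymes were expressed in and purified from E. coli BL21: the human CNOT6 catalytic domain (aa 153–557) and full-length human CNOT7 and CNOT8. Each enzyme (2.5 μM final) was preincubated with inhibitor at the indicated concentrations for 1 h at 37 °C. 5′-FITC-labelled poly(A)20 RNA (50 nM final) was then added for 1.5 h at 37 °C, and deadenylation was resolved on gel.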

[6] = tested on: GDF15 and FGF21 mRNAs in primary hepatocytes and Huh7 cells; test: mRNA stability assay with actinomycin D; assay type: cell-based; conditions: with actinomycin D 5 μg/mL; iD1 5 μM
Outline: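 Mouse primary hepatocytes and Huh7 cells were treated with actinomycin D (5 μg/mL) plus DMSO vehicle or test compound (5 μM in hepatocytes) for a time course. Before actinomycin D, Huh7 cells were pretreated with Wy-14643 (200 μM, 6 h) to induce FGF21 mRNA. Transcripts were measured by RT-qPCR, normalized to Hprt or GAPDH, and expressed as percent of the initial level. Half-lives were fitted by first-order decay; n = 3.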

[7] = tested on: 3' UTRs of human GDF15 and FGF21 and mouse Gdf15 and Fgf21 mRNAs; test: 3' UTR luciferase assay in Huh7 cells; assay type: cell-based
Outline: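 Human GDF15/FGF21 3′UTRs (amplified from Huh7 cDNA) and mouse Gdf15/Fgf21 3′UTRs (from WT mouse liver cDNA) were cloned downstream of the firefly luciferase coding region. These plasmids (50–100 ng) were lipofected into Huh7 cells together with a Renilla luciferase (TK) control. Firefly and Renilla activities were measured by dual-luciferase assay, and firefly signal was normalized to Renilla to correct for transfection efficiency.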

WT mice [8] = assay type: in vivo, mouse; conditions: single administration
WT mice [9] = test: Food intake and body weight after a single administration in mice; assay type: in vivo, mouse; conditions: for ED50: Mus musculus, ip
CNOT7 = CNOT7 (Homo sapiens, UniProt Q9UIV1); test: Gel-based deadenylase assay, CNOT7; assay type: biochemical
Chain of CNOT7 (Q9UIV1 whole entry): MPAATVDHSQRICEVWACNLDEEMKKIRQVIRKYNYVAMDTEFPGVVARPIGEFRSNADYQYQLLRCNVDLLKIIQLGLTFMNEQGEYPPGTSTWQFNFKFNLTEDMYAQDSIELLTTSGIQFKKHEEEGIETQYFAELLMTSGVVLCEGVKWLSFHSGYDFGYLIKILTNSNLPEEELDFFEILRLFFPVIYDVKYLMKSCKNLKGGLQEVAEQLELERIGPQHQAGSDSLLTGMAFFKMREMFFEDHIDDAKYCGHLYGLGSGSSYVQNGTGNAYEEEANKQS
Outline: as §1

CNOT6 = CNOT6 (Homo sapiens, UniProt Q9ULM6); test: Gel-based deadenylase assay, CNOT6; assay type: biochemical; conditions: compared to CNOT6L
Chain of CNOT6 (Q9ULM6 153-557): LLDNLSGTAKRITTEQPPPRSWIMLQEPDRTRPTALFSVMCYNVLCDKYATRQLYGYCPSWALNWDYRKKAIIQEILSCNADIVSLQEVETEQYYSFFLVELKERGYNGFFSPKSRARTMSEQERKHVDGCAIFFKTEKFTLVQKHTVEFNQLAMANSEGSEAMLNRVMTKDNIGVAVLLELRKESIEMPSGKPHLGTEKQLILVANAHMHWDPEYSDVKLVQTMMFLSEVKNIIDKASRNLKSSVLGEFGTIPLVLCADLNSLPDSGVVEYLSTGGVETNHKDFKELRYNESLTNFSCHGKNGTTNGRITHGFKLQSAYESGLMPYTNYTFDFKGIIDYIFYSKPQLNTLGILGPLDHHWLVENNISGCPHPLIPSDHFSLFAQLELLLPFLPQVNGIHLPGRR
Outline: as §1

[10] = tested on: translation of Gdf15 and Fgf21 mRNAs in liver; test: Polysome profiling of livers of treated mice; assay type: in vivo, mouse
[11] = tested on: hepatic Gdf15 and Fgf21 mRNAs, serum GDF15 and FGF21; test: Hepatokine levels after intraperitoneal administration in WT C57BL/6J mice; assay type: in vivo, mouse
Outline: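 WT mice received test compound ip at 2 mg/kg. For fasting/refeeding, mice were fed, fasted 24 h, or refed 2 h after a 24 h fast, and were injected 3 h before dissection. For exercise, mice ran to exhaustion on a 10°-sloped shock treadmill and were sampled before, immediately after, or 3 h after running, with food and water available. Poly(I:C) was given ip at 10 mg/kg. Hepatic mRNA was measured by RT-qPCR (Hprt-normalized) and serum GDF15/FGF21 by ELISA.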

[12] = tested on: C57BL/6J WT mice kept on a high-fat diet; test: HFD-induced obese mouse model, treatment twice a week for 12 weeks; assay type: in vivo
Outline: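 From 8 weeks of age, male and female C57BL/6J mice were fed high-fat diet for 12 weeks and given test compound (2 mg/kg) or vehicle ip twice weekly. Measurements included: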

[13] = ref Xiong et al., 2017; cited from earlier work
[14] = male and female mice, IP twice a week

Chain of CNOT6L (Q96LI5 158-555): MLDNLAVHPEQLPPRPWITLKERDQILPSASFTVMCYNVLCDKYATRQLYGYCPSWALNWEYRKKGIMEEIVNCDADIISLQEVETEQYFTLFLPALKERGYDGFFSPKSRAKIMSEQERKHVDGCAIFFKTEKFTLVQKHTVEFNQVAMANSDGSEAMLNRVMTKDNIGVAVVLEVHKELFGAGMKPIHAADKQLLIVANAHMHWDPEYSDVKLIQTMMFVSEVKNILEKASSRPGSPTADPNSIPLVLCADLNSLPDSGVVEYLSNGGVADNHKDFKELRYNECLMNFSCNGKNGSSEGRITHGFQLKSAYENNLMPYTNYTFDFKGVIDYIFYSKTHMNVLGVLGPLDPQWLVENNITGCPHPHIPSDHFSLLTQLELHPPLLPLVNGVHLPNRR

## Nc1ncnc2c1ncn2[C@@H]1O[C@H](COP(=O)(O)O)[C@@H](O)[C@H]1O [AMP]
CNOT6L
  IC50: 76300 nM

## Cc1cccc(Nc2cc(Cl)nc(SCC(=O)O)n2)c1C [WY-14643, reference compound]
[1]; 200 μM, 6 h
  FGF21 mRNA in Huh7 cells: increased

## CC(C)=CCC(O)C1=CC(=O)c2c(O)ccc(O)c2C1=O (stereo not drawn) [iD1]
WT mice [2]; fasted condition, relative to Veh
  oxygen consumption: consumed more oxygen
WT mice [2]; fed condition
  respiratory exchange rate (RER): significantly reduced
[3]; 3 h after administration
  c-Fos staining within NTS and AP: robust c-Fos staining
[3]; after administration
  c-Fos staining within PVN in the hypothalamus: Robust c-Fos staining
[4]
  promoter activity of GDF15 and FGF21 genes: did not alter
[5]; read-out: EC50 for Fgf21 mRNA
  EC50: 2080 nM
[5]; read-out: EC50 for Gdf15 mRNA
  EC50: 1110 nM
[5]; mouse primary hepatocytes and Huh7 cells, dose- and time-dependent
  levels of hepatokine mRNAs (GDF15, FGF21, INHBE, ADM, ADAMTS1, HBEGF): increased
CNOT8
  inhibition of CNOT8: did not inhibit
[6]
  degradation of GDF15 and FGF21 mRNAs: potently suppressed degradation
[7]
  decrease of luciferase activity by 3' UTRs of GDF15/FGF21 mRNAs: reversed
WT mice [8]
  serum insulin levels: decrease
  serum ketone body levels: increasing
  serum triglycerides: reduced
WT mice [9]; Cnot6l whole-body KO mice
  effects on food intake, body weight, serum triglycerides, ketone bodies, hepatic Gdf15 and Fgf21 mRNAs in Cnot6l−/− mice: did not induce significant effects
WT mice [9]; read-out: EC50 for body weight
  ED50: 1.23 mg/kg
WT mice [9]; read-out: EC50 for food intake
  ED50: 1.43 mg/kg
WT mice [9]; single administration
  body weight: significantly reduced
CNOT7
  inhibition of CNOT7: did not inhibit
[1]; Huh-7, read-out: EC50 for FGF21 mRNA
  EC50: 1610 nM
[1]; Huh-7, read-out: EC50 for GDF15 mRNA
  EC50: 530 nM
[1]; Huh7 cells
  GDF15 and FGF21 protein abundance: increased
[1]; combination, Huh7 cells, 6 h
  effects of thapsigargin and WY-14643 on GDF15 and FGF21 mRNA levels: potentiated
CNOT6
  inhibition of CNOT6: modestly inhibited
[10]
  global translation: did not affect
  translational efficacy of Gdf15 and Fgf21 mRNAs: not affected
[11]; 3 h after one-time IP injection, 2 mg/kg
  levels of hepatic Gdf15 and Fgf21 mRNAs and serum GDF15 and FGF21 proteins: significantly increased
[11]; 3 h post-exercise recovery period, liver
  degradation of Gdf15 and Fgf21 mRNAs post-exercise: attenuated degradation
[11]; liver, refed after 24 h fasting
  Fgf21 mRNA suppression induced by refeeding: attenuated
[12]; HFD
  obesity-induced hyperlipidemia, hyperglycemia, and hyperinsulinemia: ameliorated
[12]; HFD obese mice
  hepatic steatosis and lipid accumulation in adipose tissues: reversed
[12]; HFD, long-term treatment, ITT and GTT
  insulin sensitivity and glucose tolerance: improved
[12]; [14]
  HFD-induced gain of body weight: dramatically decreased
  food intake on HFD: suppressed

## C/C=C(/C)C(=O)O[C@H]1C(C)=C2[C@H]([C@@H]1OC(=O)CCCCCCC)[C@@](C)(OC(C)=O)C[C@H](OC(=O)CCC)[C@@]1(O)[C@H]2OC(=O)[C@@]1(C)O [thapsigargin, reference compound]
[1]; 1 μM, 6 h
  GDF15 mRNA in Huh7 cells: increased

## poly(I:C) [reference compound]
[11]; IP 10 mg/kg
  hepatic Gdf15 mRNA: increased

B1: GDF15 protein: Growth differentiation factor 15, circulating secretory protein (protein, UniProt Q99988 195-308, looked up)
Growth/differentiation factor …: ARARNGDHCPLGPGRCCRLHTVRASLEDLGWADWVLSPREVQVTMCIGACPSQFRAANMHAQIKTSLHRLKPDTVPAPCCVPASYNPMVLIQKTDTGVSLQTYDDLLAKDCHCI
[13]
  half-life of circulating protein: 3 h
